PRMT1 FP inh = inhibitors of human PRMT1; inhibition, % at 2.79 µM; 370,000 tested, 1.3% active; Q99873; recombinant PRMT1, activity-based probe fluorescence polarization;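 active = inhibition above about 21% made by adding two undisclosed values, limit read from the data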
SIAE primary = inhibitors of human sialic acid acetylesterase SIAE. SIAE FP-Rh probe binding, fluorescence polarization. inhibition, % at 9.66 µM. 370,000 tested, 0.69% active. AID 1053197;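 active = inhibition above a cutoff: mean of compounds within the control limits plus 3 SD of those, cut at about 17% in these data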
ABHD4 inh = ABHD4 (mouse) inhibition, primary FP screen; purified mABHD4, FP-Rh probe fluorescence polarization; inhibition, % at 8.92 µM; 370,000 tested, 0.54% active; AID 720543;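 active = inhibition exceeding the mean over every tested compound plus 3 SD, cut at about 30% in these data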
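Assay system: mABHD4 protein; medium: HEPES pH 7.0, NaCl, Pluronic buffer; dosing: 8.92 µM, single dose; schedule: 45 min + 60 min at 25 °C; signal: FP readout, ex 525 nm / em 598 nm; read-out: normalized percent inhibition of probe labeling; repeats: single replicate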
TCR-CD3 inh = blocks the human TCR-CD3 interaction | TAMRA-labeled TCR probe fluorescence, biochemical | inhibition, % at 9.4 µM | 360,000 tested, 0.37% active | AID 651800;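 also: recombinant mutant TCR 2C K166C tagged with TAMRA read by polarization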
HTRA1 inh = HTRA1 (human) protease inhibition | AID 504803 | 340,000 tested, 0.5% active | recombinant HTRA1, FP-rhodamine activity-based probe, fluorescence polarization | inhibition, % at 5.96 µM; in the data active = inhibition above about 36%
Target sequence (Q92743 whole entry, looked up): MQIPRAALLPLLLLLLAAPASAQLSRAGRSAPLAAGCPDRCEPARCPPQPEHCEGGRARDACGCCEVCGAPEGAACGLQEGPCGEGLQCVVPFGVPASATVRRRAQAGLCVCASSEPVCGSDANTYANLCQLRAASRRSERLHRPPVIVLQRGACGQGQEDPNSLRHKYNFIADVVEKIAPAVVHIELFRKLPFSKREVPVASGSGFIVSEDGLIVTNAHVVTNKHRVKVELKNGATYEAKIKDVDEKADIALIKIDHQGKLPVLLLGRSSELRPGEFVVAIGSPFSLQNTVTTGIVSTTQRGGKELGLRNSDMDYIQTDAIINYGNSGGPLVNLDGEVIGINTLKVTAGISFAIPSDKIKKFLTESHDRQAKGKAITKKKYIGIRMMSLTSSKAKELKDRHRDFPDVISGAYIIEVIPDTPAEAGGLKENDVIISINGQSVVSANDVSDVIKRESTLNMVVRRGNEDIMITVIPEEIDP
HTRA1 inh conf = confirmation of human HTRA1 inhibitors; recombinant HTRA1, FP-rhodamine activity-based probe, fluorescence polarization; shares compounds with HTRA1 inh; 1,600 tested, 66% active; AID 540248; inhibition, % at 5.96 µM;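 active = mean inhibition over three repeats above a set limit taken from the earlier primary screen, cut at about 37% in these data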;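 also: inhibitors block probe binding so polarization drops and inhibition rises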
BSA probe FL = BSA probe counter-screen for TCR-CD3 inhibitors | shares compounds with TCR-CD3 inh | TAMRA-labeled BSA probe fluorescence counterscreen | inhibition, % at 9.4 µM | 1,200 tested, 10% active; in the data active = inhibition above about 23%
TCR-CD3 conf = TCR-CD3 interaction inhibition, confirmation; shares compounds with TCR-CD3 inh; TAMRA-labeled TCR probe fluorescence binding assay; inhibition, % at 9.4 µM; 1,200 tested, 48% active
Hits are given with their value; . = inactive; / = no result shown. Most compounds without a hit are left out; they make up all but 2.5% or so of the library. Rule as the data show it, unless noted: active = inhibition above about 19%; inactive = the rest.

SMILES	PRMT1 FP inh	SIAE primary	ABHD4 inh	TCR-CD3 inh	HTRA1 inh	HTRA1 inh conf	others
COc1cc(-c2nnc(SCc3cc(=O)oc4cc(O)c(O)cc34)o2)cc(OC)c1OC	.	.	33	28	47	.	BSA probe FL=.;TCR-CD3 conf=40
COC(=O)CCC(=O)OC1(C)C(=O)C2=CN(CCCOC(C)C)C(c3ccc(OC)cc3)=CC2=C(Br)C1=O (stereo not given)	/	/	/	/	39	50
COc1cc(O)c2c(=O)c3c(O)ccc(O)c3oc2c1	.	.	.	.	55	.
S=C(N=Nc1ccccc1)NNc1ccccc1	.	.	.	.	43	43
CN(C)C(=S)Nc1cccc(-c2n[nH]c(=S)o2)c1	.	.	.	.	.	/
Fc1ccc(-n2c(-c3ccc4ccccc4n3)n[nH]c2=S)cc1Cl	.	.	.	.	.	/
Cc1c(C2(O)CCCCC2)[nH]c2ncccc12	.	.	.	.	.	/
COP(=O)(O)C(Cc1ccccc1)NC(=O)OCc1ccccc1 (stereo not given)	.	.	.	/	/	/
O=C(N/N=C\c1ccc(Sc2ccccn2)o1)c1cccc(F)c1	.	.	.	.	.	/
O=C1NC2=C(C(=O)CCC2)C(c2ccc3ncccc3c2)N1 (stereo not given)	.	.	.	.	.	/
COC(=O)CCC(=O)OC1(C)C(=O)C2=CN(c3ccccc3)C(c3ccc(OC)cc3)=CC2=C(Br)C1=O (stereo not given)	.	.	.	.	47	48
O=c1cc(-c2ccc(O)c(O)c2)oc2cc(O)cc(O)c12	.	.	.	25	50	67	BSA probe FL=.;TCR-CD3 conf=21
COC(=O)CCC(=O)OC1(C)C(=O)C2=CN(CC3CC3)C(c3ccc(OC)cc3)=CC2=C(Br)C1=O (stereo not given)	/	/	/	/	50	46
CCCCC(=O)NC(c1ccccc1Cl)c1ccc2cccnc2c1O (stereo not given)	.	.	.	.	57	52
C/C(=N/NC(=O)c1cc2ccccc2cc1O)C1C(=O)c2ccccc2C1=O	.	21	49	45	74	53	BSA probe FL=.;TCR-CD3 conf=68
Cc1ccc(C(=O)Nc2nnc(CC(=O)N/N=C/c3ccc(O)c(O)c3)s2)cc1	.	.	.	34	48	64	BSA probe FL=.;TCR-CD3 conf=68
O=C(Nc1ccc(F)cc1)OCc1cn(Cc2cc(F)ccc2F)nn1	.	.	.	/	/	/
COc1ccc(O)c(/C=N/NC(=O)c2ccc(CSc3nc(C)cc(C)n3)cc2)c1	.	.	.	.	.	/
CC(=O)O[C@@H](C[C@@H](C)C1=C2C[C@H](O)C3[C@@]4(C)CCC(=O)C(C)(C)C4CC[C@]3(C)[C@@]2(C)CC1)[C@H]1OC1(C)C (stereo not given in full)	.	.	.	.	.	/
Cc1c(C(=O)NNC(=O)c2ccccc2O)oc2ccc(Br)cc12	.	.	.	39	41	69	BSA probe FL=.;TCR-CD3 conf=24
Cc1nnsc1C(=O)N/N=C/c1ccc2ccccc2c1O	.	.	.	41	41	55	BSA probe FL=.;TCR-CD3 conf=29
CN(C)c1ccnc2c[cH-]cc12.[Fe].c1ccc(-[c-]2[c-](-c3ccccc3)[c-](-c3ccccc3)[c-](-c3ccccc3)[c-]2-c2ccccc2)cc1 (stereo not given)	.	.	.	.	37	57
Oc1ccccc1N=Nc1ccccc1O	.	.	.	19	66	59	BSA probe FL=.;TCR-CD3 conf=.
C/C(=N\NC(=O)c1cc2ccccc2cc1O)c1ccccn1	.	.	.	.	52	.
COc1cc(C2Nc3cccc4cccc(c34)N2)cc(OC)c1O	.	47	.	.	39	.
SMILES	PRMT1 FP inh	SIAE primary	ABHD4 inh	TCR-CD3 inh	HTRA1 inh	HTRA1 inh conf	others
O=C1C2C(C(=O)N1/N=C/c1cc([N+](=O)[O-])ccc1O)C1C=CC2C12CC2 (stereo not given)	.	.	.	.	.	/
COc1ccc(/C=C2/C(=O)N(c3ccccc3)N=C2C)cc1OC	.	.	.	.	.	/
O=C(Cn1c(=O)oc2cc(S(=O)(=O)N3CCCC3)ccc21)N1CCN(C2CCCCC2)CC1	.	.	.	.	.	/
CSc1ccc(C(=S)N2CCN(CCO)CC2)cc1	.	.	.	.	.	/
COc1ccc(NS(=O)(=O)c2ccc(N3CCCC3)c(NC(=S)Nc3cccc(C)c3C)c2)cc1	.	.	.	.	.	/
O=C(NNC(=O)c1cc2cc(Br)ccc2oc1=O)c1ccc(O)cc1O	.	.	.	46	58	83	BSA probe FL=.;TCR-CD3 conf=35
CCC(=O)NC(c1ccccc1OC)c1ccc2cccnc2c1O (stereo not given)	/	/	/	/	41	43
O=c1cc(-c2ccc(O)c(-c3c(O)cc(O)c4c(=O)cc(-c5ccc(O)cc5)oc34)c2)oc2cc(O)cc(O)c12	.	.	.	.	40	76
Cc1cc(/C=N/n2c(COc3ccccc3)nc3ccccc3c2=O)c(O)c([N+](=O)[O-])c1	.	24	.	39	41	54	BSA probe FL=35;TCR-CD3 conf=56
O=C(N/N=C/c1cc(Br)cc(Cl)c1O)c1ccc2c(c1)OCO2	.	.	.	38	42	.	BSA probe FL=.;TCR-CD3 conf=29
CC1=C(SCc2ccccc2)C(=O)c2ccccc2C1=O	66	.	70	.	42	36
COc1cccc2nc3cc(C)c(C)cc3nc12	.	.	.	.	48	.
O=C(Oc1c(Cl)cc(Cl)c2cccnc12)c1cccc([N+](=O)[O-])c1	/	/	/	/	55	40
Nc1ccccc1SC1CC(=O)N(c2ccc3c(c2)OCO3)C1=O (stereo not given)	.	.	.	.	/	/
N#CC1=C(N)N(c2ccc(Br)cc2)C2=C(C(=O)CCC2)C1c1cccnc1 (stereo not given)	.	.	.	.	46	.
CN1CCc2cccc3c2[C@@H]1Cc1ccc(O)c(O)c1-3	/	/	/	/	49	53
CC1(C(=O)NS(=O)(=O)c2ccc(Cl)s2)CCN1C(=O)c1ccccc1CCc1ccccc1 (stereo not given)	.	.	.	.	/	/
O=[N+]([O-])c1cccc(C=Nc2cc3c(cc2Br)OCCO3)c1	.	.	.	.	.	/
COc1ccc(S(=O)(=O)Nc2ccccn2)cc1C(=O)Nc1ccccc1	.	.	.	.	.	/
CNC(=S)N(Cc1ccc(OC)cc1)C1CC(=O)N(c2ccc(OC)cc2)C1=O (stereo not given)	.	.	.	.	.	/
COc1cccc2c1C(=O)c1c(O)c3c(c(O)c1C2=O)C[C@@](O)(C(=O)CO)C[C@@H]3O[C@H]1C[C@H](N)[C@H](O)[C@H](C)O1	129	39	52	137	63	67	BSA probe FL=157;TCR-CD3 conf=127
CCOC(=O)CSc1nc2c(sc(=S)n2-c2ccccc2)c(=O)n1-c1ccc(OC)cc1OC	.	.	.	.	.	/
CN=c1scc(-c2ccco2)n1/N=C/c1ccc(O)c(O)c1	.	.	40	.	74	73
CCOC(=O)c1ccc2c(c1)N(C)C(=O)c1ccccc1S2	/	/	/	/	.	/
O=C(/C=C/NNC(=O)c1ccc(Cl)cc1)c1ccccc1	.	.	.	.	.	/
COc1ccc(-c2cnnc(N/N=C/c3ccc(O)c(O)c3)n2)cc1	.	.	.	49	60	78	BSA probe FL=.;TCR-CD3 conf=44

High-throughput results (PubChem BioAssay)
